# Data as given in the RNAGym collection of RNA variant scans (doi:10.1126/science.aae0568).
# Variants at the floor of the assay were thinned out.
# B1: tRNA (parent)
# chain: GUUCCGUUGGCGUAAUGGUAACGCGUCUCCCUCCUAAGGAGAAGACUGCGGGUUCGAGUCCCGUACGGAACG
# Variants of: B1
# Experiment: yeast fitness relative to wild type (ratio to wild type); higher = fitter; tRNA-Arg(CCU), competitive growth, 37 C, YPD
# Method in brief: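 Genotype frequency changes were the basis for Darwinian fitness relative to wild type. The frequencies came from 100-nucleotide paired-end sequencing of gene amplicons from the start population and each end population of pooled yeast strains with tRNA-Arg(CCU) gene variants at the native locus. Competition ran in YPD at 37°C for 24 hours in six replicates, genotypes needed ≥ 100 starting reads, and estimates < 0.5 were set to 0.5.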
row,Variant,yeast fitness
1,GUUCCGUUGGCGUAAUGGUAACGCGUCUCCCUUCUAAGGAGAAGACUGCGGGUUAGAGUCCCGUAUGGAACG,0.562
2,GUUCCGUUGGCGUAAUGGUAACGCGUCUCCCUCAUAAGCCGAAGACUGCGGGUUCCAGUCGGGUACGGAACG,≤ 0.5
3,GUUCCGUUGGCGUAAUGGUAACGCGUCUCCCUCAUAAGGAGGAGACUGCGGGUUCGAGUCCCGUACGGAACG,0.676
4,GUUCCGUUGGCGUAAUGGUAACGCGUCUCCCUUCUAAGGAGAAGACUGCGGGUUCGAGUCCCGUCCGGAACG,0.664
5,GUUCCGUUGGCGUAAUGGUAACGCGUCUCCCUUCUAAGGAGAAGACUGCGGGUUCGAGUCCCGUAUGGAACG,0.651
6,GUUCCGUUGGCGUAAUGGUAACGCGUCUCCCUUCUAAGGAGAAGACUGGGGGUUCGAGUCCCGUACGGAACG,0.817
7,GUUCCGUUGGCGUAAUGGUAACGCGUCUCCCUCAUAAGGAGAAGACUGCGGGUUGGAGUCCCGCCCGGAACG,≤ 0.5
8,GUUCCGUUGGCGUAAUGGUAACGCGUCUCCCUUCUAAGGAGAAAACUGCGGGUUCGAGUCUCGUACGGAACG,0.675
9,GUUCCGUUGGCGUAAUGGUAACGCGUCUCCCUCGUAGGGAGAAGACUGCGGGUUCGAGUCCAGUACGGAACG,≤ 0.5
10,GUUCCGUUGGCGUAAUGGUAACGCGUCUCCCUCGUAAGGAGAAGACUGCGGGUUGGAGUCCCGUACGGAACG,0.567
11,GUUCCGUUGGCGUAAUGGUAACGCGUCUCCCUUGUAAGGGGAAGACUGCGGGUUCGAGUCCCGUACGGAACG,0.625
12,GUUCCGUUGGCGUAAUGGUAACGCGUCUCCCUUCUAAGGAGAAGACUGCGGGUUCGAGUCCCGUACGGCACG,0.726
13,GUUCCGUUGGCGUAAUGGUAACGCGUCUCCCUUCUAAGGAGAAGACUGCGGGUUCGAGUCACGUACGGAACG,0.52
14,GUUCCGUUGGCGUAAUGGUAACGCGUCUCCCUCGUAAGGAGAAGACUGUGGGUUCGAGUCCCGUAUGGAACG,0.557
15,GUUCCGUUGGCGUAAUGGUAACGCGUCUCCCUCGUACGGAGAAGACUGCGGGUUCGAGUCCCGUACGGAACG,0.554
16,GUUCCGUUGGCGUAAUGGUAACGCGUCUCCCUUCUAAGGAGAAGGCUGAGGGAUCGAGUCCCGUACGGAACG,≤ 0.5
17,GUUCCGUUGGCGUAAUGGUAACGCGUCUCCCUCAUAAGGAGAAGACUGCGGGUUCGAGUCCCGUGCGGAACG,0.69
18,GUUCCGUUGGCGUAAUGGUAACGCGUCUCCCUCAUAAGGAGAAGACAGCGGGUUCGAGUCACGUACGGAACG,≤ 0.5
19,GUUCCGUUGGCGUAAUGGUAACGCGUCUCCCUCGUAAGGGGAAGACUCCGGGUUCGAGUCCCAUAUGGAACG,0.605
20,GUUCCGUUGGCGUAAUGGUAACGCGUCUCCCUCAUAAGGAGAAGACUGUGGGUUCGAGCCCCGUACGGAACG,≤ 0.5
21,GUUCCGUUGGCGUAAUGGUAACGCGUCUCCCUCGUAGAGAGAAGACUGCAGGUUCGAGUCCCGUACGGAACG,≤ 0.5
22,GUUCCGUUGGCGUAAUGGUAACGCGUCUCCCUCGUACGGAGAAGACUGCGGGUUCGAGUCCUGUAAGGAACG,≤ 0.5
23,GUUCCGUUGGCGUAAUGGUAACGCGUCUCCCUUCUAAGGAGAUGACUGGCGGUUCGAGUCUCGUAUGGAACG,≤ 0.5
24,GUUCCGUUGGCGUAAUGGUAACGCGUCUCCCUCAUAAGGAGAAGACCGCGGGUUCGAGUCCCGUACGGAACG,0.646
25,GUUCCGUUGGCGUAAUGGUAACGCGUCUCCCUCAUAGGGAGAAGACUGCGGGUUCGAGUCCCGUAUGGAACG,≤ 0.5

row,Variant,yeast fitness
1,GUUCCGUUGGCGUAAUGGUAACGCGUCUCCCUCAUAAGGAGAAGACCGCGAGUUCGAGUCCCGUACGGAACG,0.53
2,GUUCCGUUGGCGUAAUGGUAACGCGUCUCCCUUCUAAGGAGAAGACUGCGGAUUCGUGUCCCGUACGGAACG,≤ 0.5
3,GUUCCGUUGGCGUAAUGGUAACGCGUCUCCCUCGUAAGGAGAAGUCUGCCGGUUCGCGUCCCGUACGGAACG,≤ 0.5
4,GUUCCGUUGGCGUAAUGGUAACGCGUCUCCCUUCUAAGGAGAAGACUGCGGGUUCGAGUCCGGUACGGCACG,0.595
5,GUUCCGUUGGCGUAAUGGUAACGCGUCUCCCUCGUAAGGAGAAGACUGCGGGUUCGCGUCCCGUACGGAACG,≤ 0.5
6,GUUCCGUUGGCGUAAUGGUAACGCGUCUCCCUUCUAAGGAGAAGACUACGGGUUCGAGUUCCGGUCGGAACG,0.606
7,GUUCCGUUGGCGUAAUGGUAACGCGUCUCCCUCGUAAGGAGAAGACUGCGGGUUCGAGUCUCGUACGGAUCG,0.639
8,GUUCCGUUGGCGUAAUGGUAACGCGUCUCCCUUGUAAGGAGAAGACUGCGGGUUCGAGUCCCGUACGGAACG,0.648
9,GUUCCGUUGGCGUAAUGGUAACGCGUCUCCCUCGUAAGGAGAAGACUGCGGGUUCGAGUGCUGUACGGAACG,0.65
10,GUUCCGUUGGCGUAAUGGUAACGCGUCUCCCUUCUAAGGAGAAGACUACGGGUUCGAGUCCCGUACGGCACG,0.705
11,GUUCCGUUGGCGUAAUGGUAACGCGUCUCCCUCGUAAGGAGAUGACUGCGGGUUCGAGUCGCGUACGGAACG,0.614
12,GUUCCGUUGGCGUAAUGGUAACGCGUCUCCCUCAUAAGGAGAAGACUGCGGGUUCGAGUCCCGUACCGAACG,0.782
13,GUUCCGUUGGCGUAAUGGUAACGCGUCUCCCUCAUAAGGAGAAGACUGCGGGUUCGAGUCCCGUACUGAACG,0.717
14,GUUCCGUUGGCGUAAUGGUAACGCGUCUCCCUCGUAAGGAGUAGACUGCGGGUUCGAGUCCCGUACGGAACG,0.621
15,GUUCCGUUGGCGUAAUGGUAACGCGUCUCCCUUCUAAGGAGAAGACUGCGGGUUCGGGUCCCGUACGGAACG,0.628
16,GUUCCGUUGGCGUAAUGGUAACGCGUCUCCCUCAUAAGGCGAAGACUGCGGGUCCGAGUCCCGUACGGAACG,≤ 0.5
17,GUUCCGUUGGCGUAAUGGUAACGCGUCUCCCUUCUAAGGAGAAGACGGUGGGUUCGAGUCCCGUACGGAACG,0.581
18,GUUCCGUUGGCGUAAUGGUAACGCGUCUCCCUUCUAAGGAGAUGACUGGCGGUUCGAGUCUCGUACGGAACG,≤ 0.5
19,GUUCCGUUGGCGUAAUGGUAACGCGUCUCCCUCGUAAGGAGAUGACUCCGGGUUCGAGUCCCGUACGGAACG,≤ 0.5
20,GUUCCGUUGGCGUAAUGGUAACGCGUCUCCCUUCUAAGGAGAAGACUGAGGGUUCGAGUCCCCUACGGAACG,≤ 0.5
21,GUUCCGUUGGCGUAAUGGUAACGCGUCUCCCUUAUAAGGAGAAGACUGCAGGUUCGAGUCCUGUACGGACCG,≤ 0.5
22,GUUCCGUUGGCGUAAUGGUAACGCGUCUCCCUCGUACGGAGAAGACUGCGGGUUCGAGUGCCGUUCGGAACG,≤ 0.5
23,GUUCCGUUGGCGUAAUGGUAACGCGUCUCCCUUCUAAUGAGAAGACUGCGGGUUCGAGUCCCGUACGGAACG,0.632
24,GUUCCGUUGGCGUAAUGGUAACGCGUCUCCCUUCUAACGAGAAGACUGCGGGUUCGAGUCCCGUACGGAACG,0.609
25,GUUCCGUUGGCGUAAUGGUAACGCGUCUCCCUCAUAAGGAGAAGACUGCGGGUUCGAGUCCUGUACGGAACG,0.785

row,Variant,yeast fitness
1,GUUCCGUUGGCGUAAUGGUAACGCGUCUCCCUUCUAAGGAGAAGACUGCGGGUCCGAGUCGCGUACGGAACG,≤ 0.5
2,GUUCCGUUGGCGUAAUGGUAACGCGUCUCCCUUCUAAGGAGAAGACUGCGGGUUCGAGUCGCGUACGCAACG,≤ 0.5
3,GUUCCGUUGGCGUAAUGGUAACGCGUCUCCCUCGUAAGGCGAAGAGUGCGGGUUCGAGUCCCGUACGGAACG,0.562
4,GUUCCGUUGGCGUAAUGGUAACGCGUCUCCCUCGUAAGGCGAAAACUGCGGGUUCGAGUCCCGUACGGUACG,≤ 0.5
5,GUUCCGUUGGCGUAAUGGUAACGCGUCUCCCUCAUAAGGCGAAGACUGCGGGUUCGAGUCCCGUACGGAACG,0.747
6,GUUCCGUUGGCGUAAUGGUAACGCGUCUCCCUUCUAAGCAGAAGACUGCGAGUUCGAGUGCCGUACGGAACG,≤ 0.5
7,GUUCCGUUGGCGUAAUGGUAACGCGUCUCCCUCGUAAGGAGAAGACUGAGGGUUCGAGUCCCGUACGGAACG,0.591
8,GUUCCGUUGGCGUAAUGGUAACGCGUCUCCCUUCUAAGAAGAAGACUGCGGGUUCGAGUCCCGUACGGAUCG,≤ 0.5
9,GUUCCGUUGGCGUAAUGGUAACGCGUCUCCCUCGUAAGGAGAAGACUGCGGGUUCGAGUGCCGUACGGAACG,0.782
10,GUUCCGUUGGCGUAAUGGUAACGCGUCUCCCUCGUAAGGAGAUGACUGCGGGUUCGAGUCCCGUACGGACCG,≤ 0.5
11,GUUCCGUUGGCGUAAUGGUAACGCGUCUCCCUUCUAAGGAGAUGACUGGCGGUUCGAGUCUCGCAUGGAACG,≤ 0.5
12,GUUCCGUUGGCGUAAUGGUAACGCGUCUCCCUCAUAAGGAGAAGACUGCAGGUUCGAGUCCCGUACGGAACG,0.742
13,GUUCCGUUGGCGUAAUGGUAACGCGUCUCCCUCAUAAGGAGAAGACUGCCGGUUCGAGUCCCGUACGGAACG,0.667
14,GUUCCGUUGGCGUAAUGGUAACGCGUCUCCCUUCUAAGCAGAAGACUGCGGGUUCGAGCCAUGUACGGAACG,≤ 0.5
15,GUUCCGUUGGCGUAAUGGUAACGCGUCUCCCUCAUAAGGAGAAGACUGCGGGUACGAGUCCCGUACGGAACG,≤ 0.5
16,GUUCCGUUGGCGUAAUGGUAACGCGUCUCCCUCAUAAGGAGAAGCCUGCGGGUUCGAGUCCCGUACGGAACG,0.675
17,GUUCCGUUGGCGUAAUGGUAACGCGUCUCCCUCAUAUGGAGAAAACUGCGAGUUAGAGUCCCGUACGGAACG,0.603
18,GUUCCGUUGGCGUAAUGGUAACGCGUCUCCCUCAUAAGGAAAAGACUGCGGGUUGGAGUCCCGUAUGGAACG,≤ 0.5
19,GUUCCGUUGGCGUAAUGGUAACGCGUCUCCCUCGUAAGGAGAAGGCUGCGGGUUCGAGGCCCGUACGGAACG,≤ 0.5
20,GUUCCGUUGGCGUAAUGGUAACGCGUCUCCCUCGUAAGGGGAAGACUGCGGGUUCGAGUCCCGCACGGAACG,0.578
21,GUUCCGUUGGCGUAAUGGUAACGCGUCUCCCUCGUUAGGAGAAGACUGCGGGUUCGAGUCCAGUACGGAACG,≤ 0.5
22,GUUCCGUUGGCGUAAUGGUAACGCGUCUCCCUCAUAAAGAGAAGACUGCGGGUUCGAGUCCCGUACGGAACG,0.699
23,GUUCCGUUGGCGUAAUGGUAACGCGUCUCCCUCAUAAGGAGAAAACUGCGGAUUUGAGUCCCGUACGGAACG,0.53
24,GUUCCGUUGGCGUAAUGGUAACGCGUCUCCCUCGUAAGGAGCAGACUGCGGGUUCGAGUCCGGUACGGAACG,0.631
25,GUUCCGUUGGCGUAAUGGUAACGCGUCUCCCUUUUAAGCAGAAGACUGCGGGUUCGAGUCCCGUACGGAACG,0.605
